ChEMBL document CHEMBL1914352, “Design, synthesis, docking, and biological evaluation of novel diazide-containing isoxazole- and pyrazole-based histone deacetylase probes” (J Med Chem, 2011)
Activity calls are given as the source filed them. The calls are words filed in the database; no cut-off is given here.

Experiments:
HepG2 = assay: Induction of apoptosis in human HepG2 cells assessed as cleavage of caspase 3 at 1 to 10 uM after 24 hrs by Western blot analysis; format: functional, cell-based
In short: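 HepG2 cells are seeded at 2.7×10^5 cells/well in D7 medium (DMEM, 7% FBS), refed after 24 h, and after 1 h at 37 °C treated with DMSO or 1, 5 or 10 µM inhibitor. Lysis is in ice-cold 1% CHAPSO buffer (50 mM Hepes pH 7.4), 45 min at 4 °C. Immunoblots are probed for cleaved caspase 3 Asp175, acetyl-Lys373 p53, total p53 and GAPDH, detected by chemiluminescence, with band densitometry.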

[1] = target: Matrix metalloproteinase-14 (Homo sapiens, UniProt P50281); assay: Inhibition of MMP14 assessed as activity remaining at […]
Stromelysin-1 = Stromelysin-1 (Homo sapiens, UniProt P08254); assay: Inhibition of MMP3 assessed as activity remaining at […]
[2] = target: T1, Interstitial collagenase (Homo sapiens) (UniProt P03956); assay: Inhibition of MMP1 assessed as activity remaining at […]
T1 sequence (whole entry): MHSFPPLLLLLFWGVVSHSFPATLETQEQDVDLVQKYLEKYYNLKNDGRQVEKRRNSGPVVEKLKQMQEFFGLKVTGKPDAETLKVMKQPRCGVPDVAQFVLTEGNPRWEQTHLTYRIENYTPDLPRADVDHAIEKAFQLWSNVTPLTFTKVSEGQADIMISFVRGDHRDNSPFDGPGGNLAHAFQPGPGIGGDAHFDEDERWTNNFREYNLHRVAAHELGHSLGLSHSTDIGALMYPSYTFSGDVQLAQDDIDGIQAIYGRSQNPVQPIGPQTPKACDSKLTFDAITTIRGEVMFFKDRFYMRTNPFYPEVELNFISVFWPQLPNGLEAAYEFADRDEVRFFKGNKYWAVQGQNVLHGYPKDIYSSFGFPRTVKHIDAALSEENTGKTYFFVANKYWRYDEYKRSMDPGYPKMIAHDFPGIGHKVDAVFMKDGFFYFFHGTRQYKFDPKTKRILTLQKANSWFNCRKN

SH-SY5Y [3] = assay: Cytotoxicity against retinoic acid-differentiated human SH-SY5Y cells assessed as cell survival at 20 uM; format: cell-based
In short: (§1)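 SH-SY5Y cells are differentiated for 7–8 days in 1% FBS medium with 10 µM retinoic acid, then seeded at 2×10^4 cells/well in 1% FBS medium with 5 µM RA. After 24 h they go into phenol-red-free 1% FBS/RA medium with DMSO or 0.5–50 µM inhibitor, without or with 100 µM LY294002, for 24 h. Readout: XTT viability as % survival vs vehicle, four replicates ± SD, one-way ANOVA with Dunnett.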

SH-SY5Y [4] = assay: Neuroprotective activity against LY294002-induced stress in retinoic acid differentiated human SH-SY5Y cells assessed as cell survival at 1 uM; format: functional, cell-based; in short: as §1
SH-SY5Y [5] = assay: Neuroprotective activity against LY294002-induced stress in retinoic acid differentiated human SH-SY5Y cells assessed as cell survival at 0.5 uM; format: functional, cell-based; in short: as §1

Stromelysin-1, sequence (P08254 100-477 limits assumed): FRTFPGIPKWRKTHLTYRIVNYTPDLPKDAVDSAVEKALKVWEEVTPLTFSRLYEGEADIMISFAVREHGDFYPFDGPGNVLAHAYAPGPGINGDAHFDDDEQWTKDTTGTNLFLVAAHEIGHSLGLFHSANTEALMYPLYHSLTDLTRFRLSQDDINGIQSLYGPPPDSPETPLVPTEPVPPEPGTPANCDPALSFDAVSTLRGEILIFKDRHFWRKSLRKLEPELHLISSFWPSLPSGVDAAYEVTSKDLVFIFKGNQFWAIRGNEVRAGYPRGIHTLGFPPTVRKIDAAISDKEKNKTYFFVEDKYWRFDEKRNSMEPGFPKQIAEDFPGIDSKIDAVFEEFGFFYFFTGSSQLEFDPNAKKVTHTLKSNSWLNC

| Activity [1] | Activity (Stromelysin-1) | Activity [2] | SMILES | Activity (HepG2) | Activity (SH-SY5Y [3]) | Activity (SH-SY5Y [4]) | Activity (SH-SY5Y [5]) |
| --- | --- | --- | --- | --- | --- | --- | --- |
| – | – | – | [N-]=[N+]=NCc1cc(N=[N+]=[N-])cc(C(=O)Nc2ccc(-c3cc(C(=O)NCCCCCCC(=O)NO)no3)cc2)c1 | Active | – | – | – |
| > 70% | > 70% | > 70% | [N-]=[N+]=NCc1cc(Cn2cc(NC(=O)CCCCCCC(=O)NO)cn2)cc(N=[N+]=[N-])c1 | – | Toxic | Active | Active |
